Experiment [1] deals with T1, Matrix metalloproteinase-9 (Homo sapiens, UniProt P14780). Briefly: Inhibition of MMP-9 catalytic domain (unknown origin).
A further experiment deals with T2, Interstitial collagenase (Homo sapiens, UniProt P03956).
T2 sequence (P03956 whole entry): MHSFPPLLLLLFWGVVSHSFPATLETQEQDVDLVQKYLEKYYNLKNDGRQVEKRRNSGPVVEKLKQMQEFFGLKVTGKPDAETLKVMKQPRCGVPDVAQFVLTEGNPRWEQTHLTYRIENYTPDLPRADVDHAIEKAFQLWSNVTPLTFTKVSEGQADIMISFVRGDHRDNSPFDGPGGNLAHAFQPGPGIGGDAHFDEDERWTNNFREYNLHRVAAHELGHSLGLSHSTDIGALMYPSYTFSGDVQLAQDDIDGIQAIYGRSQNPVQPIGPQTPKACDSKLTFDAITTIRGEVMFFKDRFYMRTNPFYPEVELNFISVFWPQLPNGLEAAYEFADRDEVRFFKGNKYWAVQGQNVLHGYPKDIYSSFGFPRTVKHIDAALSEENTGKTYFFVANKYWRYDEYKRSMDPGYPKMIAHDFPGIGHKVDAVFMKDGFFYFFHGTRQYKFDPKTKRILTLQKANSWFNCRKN
Nature of the experiment: Inhibition of MMP-1 (unknown origin) assessed as inhibition of hydrolysis of Mca-Pro-Leu-Gly-Leu-Dpa-Ala-Arg-NH2 substrate by fluorimetric assay.

Experiment [2] addresses 72 kDa type IV collagenase (Homo sapiens, UniProt P08253). Nature of the experiment: Inhibition of MMP-2 (unknown origin) assessed as inhibition of hydrolysis of Mca-Pro-Leu-Gly-Leu-Dpa-Ala-Arg-NH2 substrate by fluorimetric assay.
Another experiment has as its target T3, Matrilysin (Homo sapiens, UniProt P09237).
T3 sequence (P09237 whole entry): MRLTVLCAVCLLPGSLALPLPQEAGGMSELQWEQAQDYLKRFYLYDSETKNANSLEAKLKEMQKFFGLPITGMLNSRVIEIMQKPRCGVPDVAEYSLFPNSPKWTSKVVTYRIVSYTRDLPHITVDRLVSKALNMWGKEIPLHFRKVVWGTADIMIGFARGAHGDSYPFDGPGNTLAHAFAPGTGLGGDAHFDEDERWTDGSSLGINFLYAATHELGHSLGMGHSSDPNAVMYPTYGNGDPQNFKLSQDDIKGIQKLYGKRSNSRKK
Nature of the experiment: Inhibition of MMP-7 (unknown origin) assessed as inhibition of hydrolysis of Mca-Pro-Leu-Gly-Leu-Dpa-Ala-Arg-NH2 substrate by fluorimetric assay.

Experiment [3] deals with T1, Matrix metalloproteinase-9. Nature of the experiment: Inhibition of human recombinant MMP-9 catalytic domain (112 to 445 residues) expressed in Escherichia coli assessed as inhibition of hydrolysis of Mca-Pro-Leu-Gly-Leu-Dpa-Ala-Arg-NH2 substrate by fluorimetric assay. Summed up: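 Inhibition constant toward MMP-9 was determined fluorimetrically by monitoring hydrolysis of the quenched peptide substrate Mca-Pro-Leu-Gly-Leu-Dpa-Ala-Arg-NH₂.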

Another experiment concerns the target Collagenase 3 (Homo sapiens, UniProt P45452). Nature of the experiment: Inhibition of MMP-13 (unknown origin) assessed as inhibition of hydrolysis of Mca-Pro-Leu-Gly-Leu-Dpa-Ala-Arg-NH2 substrate by fluorimetric assay.
Experiment [4] deals with T4, Macrophage metalloelastase (Homo sapiens, UniProt P39900). Briefly: Inhibition of MMP-12 catalytic domain (unknown origin) assessed as inhibition of hydrolysis of Mca-Pro-Leu-Gly-Leu-Dpa-Ala-Arg-NH2 substrate by fluorimetric assay.
Target sequence in this assay (P39900 whole entry, the tested form may be a part): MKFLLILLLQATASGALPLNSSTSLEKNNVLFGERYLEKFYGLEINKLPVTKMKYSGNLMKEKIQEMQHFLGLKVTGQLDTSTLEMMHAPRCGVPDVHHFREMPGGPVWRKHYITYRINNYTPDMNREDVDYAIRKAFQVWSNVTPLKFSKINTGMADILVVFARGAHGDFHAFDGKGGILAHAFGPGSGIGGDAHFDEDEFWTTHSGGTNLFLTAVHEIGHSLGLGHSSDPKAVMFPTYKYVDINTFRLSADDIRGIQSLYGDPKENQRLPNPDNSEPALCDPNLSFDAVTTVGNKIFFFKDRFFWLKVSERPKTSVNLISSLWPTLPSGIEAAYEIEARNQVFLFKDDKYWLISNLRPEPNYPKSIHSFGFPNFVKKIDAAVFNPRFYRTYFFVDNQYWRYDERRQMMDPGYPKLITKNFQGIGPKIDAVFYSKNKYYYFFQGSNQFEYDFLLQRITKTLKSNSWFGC
Experiment [5] deals with T4, Macrophage metalloelastase. Nature of the experiment: Binding affinity to 15N-enriched MMP-12 catalytic domain (unknown origin) at 0.2 mM by 2D 1H-15N HSQC NMR spectroscopy. The procedure, abridged:
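Ligand was added from a DMSO-d₆ solution to a final 0.2 mM with 1% DMSO-d₆. Amide NH resonances were followed by sensitivity-enhanced 2D ¹H-¹⁵N HSQC, and spectral changes were the binding read-out.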
Target sequence in this assay (P39900 106-470 limits assumed): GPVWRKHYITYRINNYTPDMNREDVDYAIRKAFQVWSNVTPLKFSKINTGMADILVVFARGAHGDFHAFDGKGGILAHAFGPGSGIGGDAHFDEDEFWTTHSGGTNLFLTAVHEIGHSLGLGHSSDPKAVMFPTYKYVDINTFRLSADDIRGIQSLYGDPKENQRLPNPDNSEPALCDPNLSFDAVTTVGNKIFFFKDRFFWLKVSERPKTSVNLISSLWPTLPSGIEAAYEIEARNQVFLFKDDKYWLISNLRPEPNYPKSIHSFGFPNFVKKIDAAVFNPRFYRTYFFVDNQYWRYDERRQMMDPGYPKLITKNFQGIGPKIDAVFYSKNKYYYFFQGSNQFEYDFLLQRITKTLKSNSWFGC

Experiment [6] concerns the target T4, Macrophage metalloelastase. Briefly: Binding affinity to MMP-12 catalytic domain (unknown origin) assessed as hydrodynamic radius by dynamic light scattering method. The procedure, abridged:
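Samples in glass tubes sat in a thermostatic cell filled with decahydronaphthalene for refractive-index matching. Cumulant fitting of the light-scattering data gave the diffusion coefficient of the complexes, and the average hydrodynamic radius came from the Stokes–Einstein relation assuming spherical particles.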
Target sequence in this assay (P39900 106-470 limits assumed): as above

The source made the active and inactive calls. The rule behind the calls is not given here.

The Ki is the equilibrium dissociation constant of an inhibitor or competing ligand from its target.

T1 sequence (P14780 whole entry, the tested form may be a part): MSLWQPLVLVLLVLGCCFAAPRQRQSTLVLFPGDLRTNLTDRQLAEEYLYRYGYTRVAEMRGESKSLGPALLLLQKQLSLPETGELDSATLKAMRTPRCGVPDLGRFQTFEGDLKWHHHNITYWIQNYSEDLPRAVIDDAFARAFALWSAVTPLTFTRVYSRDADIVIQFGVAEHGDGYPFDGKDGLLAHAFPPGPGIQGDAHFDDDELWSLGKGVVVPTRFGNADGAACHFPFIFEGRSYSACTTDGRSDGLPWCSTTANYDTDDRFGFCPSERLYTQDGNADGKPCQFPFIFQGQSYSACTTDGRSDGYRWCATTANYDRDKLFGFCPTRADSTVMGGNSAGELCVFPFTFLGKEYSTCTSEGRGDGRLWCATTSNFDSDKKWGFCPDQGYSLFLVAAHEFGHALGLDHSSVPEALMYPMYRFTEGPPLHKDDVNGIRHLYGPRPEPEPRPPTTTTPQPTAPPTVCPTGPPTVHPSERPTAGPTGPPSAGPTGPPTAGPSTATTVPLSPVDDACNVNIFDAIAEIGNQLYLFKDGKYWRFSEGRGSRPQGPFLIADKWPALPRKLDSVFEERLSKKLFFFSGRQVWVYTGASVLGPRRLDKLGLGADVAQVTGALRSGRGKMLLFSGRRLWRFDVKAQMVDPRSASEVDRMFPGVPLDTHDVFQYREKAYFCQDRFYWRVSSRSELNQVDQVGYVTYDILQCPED
Chain of 72 kDa type IV collagenase (P08253 whole entry): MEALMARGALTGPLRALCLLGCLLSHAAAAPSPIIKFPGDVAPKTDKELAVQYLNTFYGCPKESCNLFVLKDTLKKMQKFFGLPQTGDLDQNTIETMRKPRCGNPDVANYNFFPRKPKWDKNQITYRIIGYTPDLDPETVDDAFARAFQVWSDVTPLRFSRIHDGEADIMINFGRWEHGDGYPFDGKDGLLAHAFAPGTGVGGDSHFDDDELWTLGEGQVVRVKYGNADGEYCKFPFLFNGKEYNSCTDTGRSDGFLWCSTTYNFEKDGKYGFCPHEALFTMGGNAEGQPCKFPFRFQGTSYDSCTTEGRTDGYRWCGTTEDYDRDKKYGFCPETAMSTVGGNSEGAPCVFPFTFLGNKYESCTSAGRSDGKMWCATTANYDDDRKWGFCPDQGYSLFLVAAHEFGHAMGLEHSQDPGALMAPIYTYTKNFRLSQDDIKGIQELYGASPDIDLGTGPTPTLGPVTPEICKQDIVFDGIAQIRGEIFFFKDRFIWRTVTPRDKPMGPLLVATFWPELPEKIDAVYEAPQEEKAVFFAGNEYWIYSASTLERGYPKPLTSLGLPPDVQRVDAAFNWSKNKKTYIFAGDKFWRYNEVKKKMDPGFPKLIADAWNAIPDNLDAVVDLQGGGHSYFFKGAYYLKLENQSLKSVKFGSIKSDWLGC

In experiment [1], `COc1ccc(S(=O)(=O)N(CCNC(=O)CCCCC(=O)NCCNC(=O)CCN(CCNC(=O)OC(C)(C)C)CCC(=O)NCCNC(=O)CCCCC(=O)NCCN([C@H](CO)C(=O)NO)S(=O)(=O)c2ccc(OC)cc2)[C@H](CO)C(=O)NO)cc1` gave a Ki of 289 nM.

Take `COc1ccc(S(=O)(=O)N(CCCCCNC(=O)CCCCC(=O)NCCNC(=O)CCN(CCNC(=O)OC(C)(C)C)CCC(=O)NCCNC(=O)CCCCC(=O)NCCCCCN([C@H](CO)C(=O)NO)S(=O)(=O)c2ccc(OC)cc2)[C@H](CO)C(=O)NO)cc1`: the Ki on Interstitial collagenase came out at 143 nM; in experiment [2], 15.9 nM; at Matrilysin, 3760 nM; in [3], 18 nM; on Collagenase 3 it was 57.5 nM; in experiment [4] it was 23 nM. Moreover, in [5], the outcome was Active. For the same compound, in experiment [6], the Activity was 3 nm.

In the case of `COc1ccc(S(=O)(=O)N(CC(=O)NO)CC(C)C)cc1`, the Activity in experiment [6] amounted to 2.1 nm.

The values are drawn from ChEMBL document CHEMBL3875192, “Synthesis and binding monitoring of a new nanomolar PAMAM-based matrix metalloproteinases inhibitor (MMPIs)” (Bioorg Med Chem, 2017).
